Experiments:
A549 = test: Antiproliferative activity against human A549 cells after 72 hrs by CellTiter-Glo luminescent cell viability assay; type: functional, cell-based; conditions: A549, 72 h
Summary of the method: (§1)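 Cells in exponential growth exposed to a range of inhibitor concentrations for 72 h. CellTiter-Glo reagent added, mixed 2 min to lyse cells, luminescence read 10 min later. IC50 derived from the concentration–response. Replicates n ≥ 2, mean shown.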

K562 = test: Antiproliferative activity against human K562 cells after 72 hrs by CellTiter-Glo luminescent cell viability assay; type: functional, cell-based; conditions: K562, 72 h; summary of the method: as §1
HCT-116 = test: Antiproliferative activity against human HCT116 cells after 72 hrs by CellTiter-Glo luminescent cell viability assay; type: functional, cell-based; conditions: HCT-116, 72 h; summary of the method: as §1
Histone deacetylase = test: Inhibition of human HDAC in HeLa cell nuclear extracts using KI-104 Fluor de Lys as substrate by fluorescence assay; type: protein assay
Summary of the method: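 HDAC activity from partially purified HeLa nuclear extracts, using a fluorogenic acetylated histone peptide (Fluor de Lys) as substrate. Replicates n ≥ 2, mean values reported.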

[1] = Oral bioavailability in mouse; type: ADME, organism-based; conditions: in vivo
[2] = Clearance in mouse; type: ADME, organism-based; conditions: in vivo

Row | SMILES | IC50 (A549) | IC50 (K562) | IC50 (HCT-116) | IC50 (Histone deacetylase) | bioavailability [1] | clearance [2]
1 | CC(=O)N1CCC2(CC1)CC(=O)c1ccc(/C=C/C(=O)NO)cc1O2 | 11.3 µM | 6.08 µM | 36 µM | 1.04 µM |  | 
2 | CN1CCC2(CC1)CC(=O)c1cc(C(=O)NO)ccc1O2 | > 50 µM | > 50 µM | > 50 µM | > 50 µM |  | 
3 | O=C(/C=C/c1ccc2c(c1)OC1(CCN(C(=O)c3ccccc3)CC1)CC2=O)NO | 8.78 µM | 3.19 µM | 4.92 µM | 0.366 µM |  | 
4 | O=C(/C=C/c1ccc2c(c1)C(=O)C1(CCN(Cc3ccccc3)CC1)O2)NO | 5.94 µM | 4.11 µM | 3.1 µM | 0.932 µM |  | 
5 | O=C(NO)c1ccc2c(c1)C(=O)CC1(CCN(C(=O)c3ccccc3)CC1)O2 | > 50 µM | > 50 µM | > 50 µM | 29 µM |  | 
6 | CN1CCC2(CC1)CC(=O)c1cc(/C=C/C(=O)NO)ccc1O2 | 1.04 µM | 0.806 µM | 0.266 µM | 0.288 µM |  | 
7 | O=C(/C=C/c1ccc2c(c1)CCC1(CCN(Cc3ccccc3)CC1)O2)NO | ≥ 50 µM | 38.6 µM | 28.2 µM | 9.02 µM |  | 
8 | CC(=O)N1CCC2(CC1)Oc1ccc(/C=C/C(=O)NO)cc1C2=O | > 50 µM | > 50 µM | > 50 µM | > 50 µM |  | 
9 | O=C(/C=C/c1ccc2c(c1)OC1(CCNCC1)CC2=O)NO | 24.8 µM | > 50 µM | 35.5 µM | 1.41 µM |  | 
10 | O=C(/C=C/c1ccc2c(c1)C(=O)CC1(CCNCC1)O2)NO | 2.72 µM | 5.77 µM | 1.59 µM | 0.082 µM |  | 
11 | O=C(/C=C/c1ccc2c(c1)OC1(CCN(Cc3ccccc3)CC1)CC2=O)NO | 12.2 µM | 8.94 µM | 8.41 µM | 2.173 µM |  | 
12 | O=C(/C=C/c1ccc2c(c1)C(=O)C1(CCNCC1)O2)NO | 1.09 µM | 1.69 µM | 0.832 µM | 0.221 µM |  | 
13 | O=C(/C=C/c1ccc2c(c1)C(=O)CC1(CCN(C(=O)c3ccccc3)CC1)O2)NO | 5.52 µM | 1.65 µM | 2.2 µM | 0.316 µM |  | 
14 | O=C(/C=C/c1ccc2c(c1)C(=O)C1(CCN(C(=O)c3ccccc3)CC1)O2)NO | 22.1 µM | 7.43 µM | 12.3 µM | 2.55 µM |  | 
15 | O=C(/C=C/c1cccc(S(=O)(=O)Nc2ccccc2)c1)NO [BELINOSTAT] |  |  |  |  | < 10% | 193 mL/min/kg
16 | CN1CCC2(CC1)CC(=O)c1ccc(/C=C/C(=O)NO)cc1O2 | 3.76 µM | 4.5 µM | 5.72 µM | 5.84 µM |  | 
17 | CN1CCC2(CC1)Oc1ccc(/C=C/C(=O)NO)cc1C2=O | 1.07 µM | 0.397 µM | 0.337 µM | 0.538 µM |  | 
18 | O=C(NO)c1ccc2c(c1)C(=O)CC1(CCN(Cc3ccccc3)CC1)O2 | 22 µM | 16 µM | 15 µM | 24 µM |  | 
19 | CCOC(=O)N1CCC2(CC1)CC(=O)c1ccc(/C=C/C(=O)NO)cc1O2 | 2.78 µM | 2.19 µM | 3.03 µM | 0.408 µM |  | 
20 | CC(=O)N1CCC2(CC1)CC(=O)c1cc(C(=O)NO)ccc1O2 | > 50 µM | > 50 µM | > 50 µM | > 50 µM |  | 

The next lines start with the values.

Row | IC50 (A549) | IC50 (K562) | IC50 (HCT-116) | IC50 (Histone deacetylase) | bioavailability [1] | clearance [2] | SMILES
21 |  |  |  |  | < 10% |  | O=C(CCCCCCC(=O)Nc1ccccc1)NO [VORINOSTAT]
22 | 4.7 µM | 3.27 µM | 3.51 µM | 1.19 µM |  |  | O=C(/C=C/c1ccc2c(c1)C=CC1(CCN(Cc3ccccc3)CC1)O2)NO
23 |  |  |  |  | < 10% | 305 mL/min/kg | Cc1[nH]c2ccccc2c1CCNCc1ccc(/C=C/C(=O)NO)cc1 [PANOBINOSTAT]
24 | 20.2 µM | 2.61 µM | 11.8 µM | 2.99 µM |  |  | CCOC(=O)N1CCC2(CC1)Oc1ccc(/C=C/C(=O)NO)cc1C2=O
25 | > 50 µM | > 50 µM | 32.8 µM | 5.15 µM |  |  | CC(=O)NC1CC2(CCN(Cc3ccccc3)CC2)Oc2ccc(/C=C/C(=O)NO)cc21 (stereo not given)
26 | 26.2 µM | 9.37 µM | 5.66 µM | 0.641 µM |  |  | CC(=O)N1CCC2(CC1)CC(=O)c1cc(/C=C/C(=O)NO)ccc1O2
27 | 5.27 µM | 2.08 µM | 2.14 µM | 0.14 µM |  |  | CCOC(=O)N1CCC2(CC1)CC(=O)c1cc(/C=C/C(=O)NO)ccc1O2
28 | 5.25 µM | 2.95 µM | 2.33 µM | 1.21 µM |  |  | O=C(/C=C/c1ccc2c(c1)C(O)CC1(CCN(Cc3ccccc3)CC1)O2)NO (stereo not given)

Reference: ChEMBL document CHEMBL1938288, “Discovery, synthesis, and pharmacological evaluation of spiropiperidine hydroxamic acid based derivatives as structurally novel histone deacetylase (HDAC) inhibitors” (J Med Chem, 2011)
